Screens deposited in PubChem by The Scripps Research Institute Molecular Screening Center.
CHRM5 PAM: human M5 muscarinic receptor positive allosteric modulators, primary screen, CHO-K1 cells, Fluo-8 calcium fluorescence | CHO-K1 hM5, ACh EC20 PAM; 0% = ACh EC20, 100% = ACh EC100 | 0.3% of 360,000 active | Muscarinic acetylcholine receptor M5 (Homo sapiens), P08912 | activation, % at 3 µM;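 active = activation above the run cutoff, the mean activation of all test compounds plus 3 SD, cut at about 18% in these data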
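Assay system – human M5 receptor in CHO-K1 cells · Read-out – % activation, ACh-normalized · Technique – Fluo-8 calcium fluorescence · Dosing – single-point, 3 µM nominal · Incubation – Fluo-8 loading 80 min at 37 °C plus 30 min room temperature · Repeats – singlicate, one well per test compound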
CHRM5 antagonist: human M5 muscarinic receptor antagonists, primary screen, CHO cells, Fluo-8 calcium fluorescence | Muscarinic acetylcholine receptor M5 (Homo sapiens), P08912 | CHO-hM5 cells, ACh EC80 | inhibition, % at 3 µM | 0.59% of 360,000 active | AID 624040, 2012;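 active = inhibition above a per-plate cutoff, the mean of that plate's test compounds plus 3 SD, cut at about 27% in these data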;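 also: 0% = acetylcholine EC80 with DMSO and 100% = DMSO without agonist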
M4 ag: human M4 muscarinic receptor agonists, primary screen, CHO-K1 cells, Fluo-8 calcium fluorescence | Muscarinic acetylcholine receptor M4 (Homo sapiens), P08173 | CHO-K1 hM4/Gqi5; vehicle 0%, full acetylcholine response 100% | activation, % at 3 µM | 0.14% of 360,000 active | AID 624127, 2012;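 active = activation above the run mean over all test wells plus 3 SD, cut at about 32% in these data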;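 also: peak over basal fluorescence ratio per well then scaled between controls; 0% = DMSO wells and 100% = acetylcholine at EC100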
Target sequence (P08173 whole entry, looked up): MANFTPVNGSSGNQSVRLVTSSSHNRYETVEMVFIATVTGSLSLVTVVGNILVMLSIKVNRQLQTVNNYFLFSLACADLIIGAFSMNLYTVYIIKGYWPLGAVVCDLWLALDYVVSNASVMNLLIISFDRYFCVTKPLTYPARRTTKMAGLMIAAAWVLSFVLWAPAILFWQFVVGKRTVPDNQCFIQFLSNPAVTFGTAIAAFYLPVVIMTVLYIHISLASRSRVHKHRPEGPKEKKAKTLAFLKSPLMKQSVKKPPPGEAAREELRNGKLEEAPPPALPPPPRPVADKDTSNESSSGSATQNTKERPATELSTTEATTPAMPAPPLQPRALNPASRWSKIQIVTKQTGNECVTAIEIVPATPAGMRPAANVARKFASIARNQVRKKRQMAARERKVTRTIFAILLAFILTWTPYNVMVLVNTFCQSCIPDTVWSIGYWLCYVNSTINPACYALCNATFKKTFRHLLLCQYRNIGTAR
M4 antag: human M4 muscarinic receptor antagonists, primary screen, CHO cells, Fluo-8 calcium fluorescence; CHO-hM4 cells, ACh EC80; inhibition, % at 3 µM; 0.73% of 360,000 active; AID 624125, 2012;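 active = inhibition above its plate's cutoff, the mean inhibition of sample wells plus 3 SD, cut at about 27% in these data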;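 also: 0% = acetylcholine EC80 with DMSO and 100% = DMSO without agonist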
CHRM4 PAM: human M4 muscarinic receptor positive allosteric modulators, primary screen, CHO-K1 cells, Fluo-8 calcium fluorescence; Muscarinic acetylcholine receptor M4 (Homo sapiens), P08173; CHO-K1 hM4/Gqi5, ACh EC20; 0% = ACh EC20, 100% = maximal ACh; activation, % at 3 µM; 0.4% of 360,000 active;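 active = activation above its plate's cutoff, the mean activation of sample wells plus 3 SD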
CHRM5 agonist: human M5 muscarinic receptor agonists, primary screen, CHO-K1 cells, Fluo-8 calcium fluorescence | CHO-K1 hM5 cells; 0% DMSO wells, 100% maximal acetylcholine response | 0.19% of 360,000 active | Muscarinic acetylcholine receptor M5 (Homo sapiens), P08912 | activation, % at 3 µM | AID 624037, 2012;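 active = activation above the run's mean over test compounds plus 3 SD, cut at about 23% in these data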;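 also: signal is peak over basal fluorescence ratio across the kinetic read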
Numbers without * were called inactive. This is a sample that favours compounds with a hit; in the whole collection about 1.8% have one here.

How did COC(=O)C1=C[C@@H](C(=O)OC)[C@@H]2C3=C(C(=O)[C@@]2(C)NC(=O)c2ccccc2)[C@H](C)C(C(=O)OC)=C(C(=O)OC)[C@@H]3C1 do in these assays?
CHRM5 PAM: -7; CHRM5 antagonist: 12; M4 ag: 1; M4 antag: 6; CHRM4 PAM: -1; CHRM5 agonist: 2

How did COc1ccc2c(C)cc(=O)[nH]c2c1 do in these assays?
CHRM5 PAM: 40*; CHRM5 antagonist: -14; M4 ag: 1; M4 antag: -12; CHRM4 PAM: 23*; CHRM5 agonist: -3

Results for COc1ccc(N2CCN(C(=O)COC(=O)CC(NC(N)=O)c3ccc(Cl)cc3)CC2)cc1 (stereo unspecified) ?
CHRM5 PAM: 1; CHRM5 antagonist: 5; M4 ag: 0; M4 antag: 4; CHRM4 PAM: -3; CHRM5 agonist: 0

How did CC1CCC(C(C)C)C(OC(=O)C[n+]2cc(-c3ccc(Cl)cc3)n3c2CCCCC3)C1 (stereo unspecified) do in these assays?
CHRM5 PAM: -16; CHRM5 antagonist: 75*; M4 ag: 2; M4 antag: 19; CHRM4 PAM: -15; CHRM5 agonist: -9

Results for O=C(COC(=O)c1cccs1)NCC1CCCO1 (stereo unspecified) ?
CHRM5 PAM: 2; CHRM5 antagonist: 0; M4 ag: 0; M4 antag: 9; CHRM4 PAM: -2; CHRM5 agonist: 0

Results for Cn1c(SCC(=O)Nc2ccc(Br)cn2)nnc1C1CC1 ?
CHRM5 PAM: 0; CHRM5 antagonist: 7; M4 ag: 1; M4 antag: 0; CHRM4 PAM: -2; CHRM5 agonist: 0

How did Cc1cc(SCC(=O)NCC2CCCO2)nc2ccccc12 (stereo unspecified) do in these assays?
CHRM5 PAM: 0; CHRM5 antagonist: 3; M4 ag: 8; M4 antag: 7; CHRM4 PAM: -4; CHRM5 agonist: 23*

How did CC(C)C[C@H]1CNC(=S)N1CC1CCN(CCCC2CCCCC2)CC1 do in these assays?
CHRM5 PAM: -19; CHRM5 antagonist: 15; M4 ag: 1; M4 antag: 55*; CHRM4 PAM: -15; CHRM5 agonist: -3

How did Nc1ccc2cccc(O)c2c1 do in these assays?
CHRM5 PAM: 7; CHRM5 antagonist: -5; M4 ag: 0; M4 antag: -9; CHRM4 PAM: 8; CHRM5 agonist: 3

How did CSc1ccc(C(=O)C2CCCN(C(=O)c3nonc3C)C2)cc1 (stereo unspecified) do in these assays?
CHRM5 PAM: -2; CHRM5 antagonist: 5; M4 ag: 3; M4 antag: -7; CHRM4 PAM: -5; CHRM5 agonist: -3

What do the screens show for `CN(C)CCOc1ccc(-c2c(-c3ccccc3)sc3ccccc23)cc1`?
CHRM5 PAM: 5; CHRM5 antagonist: 5; M4 ag: 4; M4 antag: 28*; CHRM4 PAM: 0; CHRM5 agonist: -4

How did O=C(O)C1CCCN1S(=O)(=O)c1ccccc1 (stereo unspecified) do in these assays?
CHRM5 PAM: 26*; CHRM5 antagonist: -9; M4 ag: 2; M4 antag: -7; CHRM4 PAM: 39*; CHRM5 agonist: 1

What do the screens show for `C#CCN(C[C@H]1[C@H](OC(=O)Nc2c(C)noc2C)[C@H](OC(=O)Nc2c(C)noc2C)C[C@@H](C(=O)OC)[C@H]1C(=O)OC)S(=O)(=O)c1ccc(C)cc1`?
CHRM5 PAM: -2; CHRM5 antagonist: -2; M4 ag: 1; M4 antag: 2; CHRM4 PAM: -4; CHRM5 agonist: 0

How did COc1cccc(NC(=O)CSCc2nc3sc(C)c(C)c3c(=O)[nH]2)c1 do in these assays?
CHRM5 PAM: -2; CHRM5 antagonist: 5; M4 ag: 1; M4 antag: -6; CHRM4 PAM: 3; CHRM5 agonist: 1

Results for C[N+](C)(C)CCNC(=O)c1ccccc1 ?
CHRM5 PAM: 9; CHRM5 antagonist: -17; M4 ag: 1; M4 antag: -7; CHRM4 PAM: 23*; CHRM5 agonist: -2

How did O=C(Nc1cccc(-c2cnc3ccccc3n2)c1)c1cccc(NC(=O)c2ccco2)c1 do in these assays?
CHRM5 PAM: -18; CHRM5 antagonist: 26; M4 ag: 20; M4 antag: 42*; CHRM4 PAM: -24; CHRM5 agonist: 4

How did O=C(OCCN1C(=O)c2ccccc2C1=O)c1ccco1 do in these assays?
CHRM5 PAM: 19*; CHRM5 antagonist: -7; M4 ag: 1; M4 antag: -9; CHRM4 PAM: -1; CHRM5 agonist: -8

What do the screens show for `CC(O)Cc1cn([C@@H](CCCCN)C(=O)N2CCNCC2)nn1` (stereo partly specified)?
CHRM5 PAM: 6; CHRM5 antagonist: 9; M4 ag: 0; M4 antag: -9; CHRM4 PAM: 1; CHRM5 agonist: 3

Results for CCC(=O)c1ccc(OCC(=O)Nc2cccc(S(=O)(=O)N3CCCCCC3)c2)cc1 ?
CHRM5 PAM: -31; CHRM5 antagonist: 29*; M4 ag: 26; M4 antag: 25; CHRM4 PAM: -13; CHRM5 agonist: 5

Results for CC1(C(=O)NS(=O)(=O)c2cccc(Cl)c2)CCN1C(=O)C1CCCCC1 (stereo unspecified) ?
CHRM5 PAM: 1; CHRM5 antagonist: 4; M4 ag: 0; M4 antag: -2; CHRM4 PAM: 3; CHRM5 agonist: 1

How did Cc1ccc(NC(=O)COC(=O)CC2CCCC2)cc1Cl do in these assays?
CHRM5 PAM: 23*; CHRM5 antagonist: -1; M4 ag: 1; M4 antag: -13; CHRM4 PAM: 18; CHRM5 agonist: -3

What do the screens show for `Cc1c(C(=O)N2CCCC(C)(C(=O)NS(=O)(=O)C3CC3)C2)oc2ccccc12` (stereo unspecified)?
CHRM5 PAM: -5; CHRM5 antagonist: 5; M4 ag: -1; M4 antag: -6; CHRM4 PAM: 7; CHRM5 agonist: -1

How did CCN(CC)C(=O)C1CCCN(C(=O)c2cc(COc3ccc4ncccc4c3)on2)C1 (stereo unspecified) do in these assays?
CHRM5 PAM: -16; CHRM5 antagonist: 8; M4 ag: 18; M4 antag: -12; CHRM4 PAM: -10; CHRM5 agonist: 3
